# An excerpt weighted towards active compounds, which were near 2.2% of everything screened.
# E-sel TNF inh = blocks E-selectin expression induced by TNF alpha. HUVEC TNFa-induced E-selectin immunofluorescence, high content. inhibition, % at 2 µM. hit rate 0.71% among 120,000. AID 1246;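 active means inhibition above the batch mean plus 3 SD, and confirmed as a hit on visual image review, cut at about 43% in these data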;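 further: 0% = TNF-stimulated DMSO wells and 100% = unstimulated control wells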
# PLK1 kinase inh = inhibitors of human PLK1 kinase | recombinant PLK1 kinase, TR-FRET peptide phosphorylation | AID 619 | hit rate 0.53% among 97,000 | P53350 | inhibition, % at 10 µM;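 active means inhibition of 50% or more in the single-concentration screen; inactive means inhibition below 50%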;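 further: 0% = DMSO max control and 100% = H-89 dihydrochloride min control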
# F-actin modifier = modifiers of cytoskeleton assembly; HUVEC TNFa F-actin phalloidin imaging, high content; inhibition, % at 2 µM; hit rate 0.18% among 91,000; AID 836;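 active means inhibition above the batch mean plus 3 SD and confirmed as a hit by visual image inspection, cut at about 30% in these data, passing the limit was not always enough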
# FAK inh = blocks human focal adhesion kinase activity; biochemical FAK kinase activity assay; inhibition, %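 (tested at 7 µM)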; AID 727; hit rate 0.84% among 97,000; Q05397; in the data active means inhibition above about 19%;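 further: 0% = DMSO and 100% = reference compound high control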
# Rev-RRE block = inhibitors of HIV-1 Rev-RRE RNA interaction; P05866; Rev peptide-RRE RNA binding, FRET; hit rate 0.79% among 97,000; inhibition, % at 8 µM;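 active means inhibition above the screen-wide mean plus 3 SD, cut at about 35% in these data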;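 further: 0% = median DMSO wells and 100% = median Neomycin B control wells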
#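 assay system = Cy5-tagged RRE RNA duplex with fluorescein-tagged Rev peptide | incubation = 5 + 15 min at 25 °C | also added = labelled Rev peptide | measure = % inhibition of FRET ratio versus controls | benchmarks = DMSO wells as 0% and neomycin B wells as 100% inhibition | measured by = FRET fluorescence readout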
# PLK1 PBD inh = Plk1 (human) PBD binding inhibition; inhibition, %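 (tested at about 20 µM)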; hit rate 0.13% among 97,000; Plk1 PBD phosphopeptide binding, fluorescence polarization; P53350; in the data active means inhibition above about 34%, passing the limit was not always enough
# Active calls of the source: *; nt = no result given; [ ] = remark or other dose.
SMILES,E-sel TNF inh,PLK1 kinase inh,F-actin modifier,FAK inh,Rev-RRE block,PLK1 PBD inh
CCN(CC)CCNC(=O)Cn1nc(Cc2cccnc2)c2ccccc2c1=O,nt,62*,nt,0,5,-2
CCOc1cc(N2CCOCC2)c(OCC)cc1NC(=O)CN1C(=O)C2C3C=CC(C3)C2C1=O (stereo unspecified),-15,nt,nt,nt,nt,nt
O=C(N/C(=C\c1ccc([N+](=O)[O-])cc1)C(=O)N1CCCCC1)c1ccccc1Br,11,nt,nt,nt,nt,nt
CCC(=O)c1ccc(N2CCOCC2)c(F)c1,56*,-13,-18,0,5,14
COc1ccc(N=NC2=C(O)CC(C)(C)CC2=O)cc1,-8,-16,-2,4,11,9
Cc1ccc(C(=O)NNC(=O)C2CCCN(c3ncccn3)C2)cc1 (stereo unspecified),24,-3,-5,-3,-3,-28
Clc1ccc(-c2csc(N3CCSCC3)n2)cc1,39,nt,nt,nt,nt,nt
C=C(C)C1CC=C(C)/C(=N/NC(=O)C2CC2c2ccccc2)C1 (stereo unspecified),-42,nt,nt,nt,nt,nt
CCOC(=O)c1c(-c2cccs2)csc1NC(=O)CNCCN1CCOCC1,0,-6,18,0,7,-50
Cc1ccc2cccc(NC(=O)c3ccc(Br)o3)c2n1,-24,11,-1,0,9,-12
CC(=O)Nc1ccc(S(=O)(=O)N(C)c2ccccc2)cc1,-21,nt,nt,nt,nt,nt
CCOc1cc(C(=O)Nc2cccc3ncccc23)cc(OCC)c1OCC,nt,11,53*,-1,8,-16
CCc1ccc(CN(C)C(=O)CCc2nnc(CCc3cccc(OC)c3)o2)nc1,-15,nt,nt,nt,nt,nt
CCOC(=O)c1ccccc1NC(=O)c1ccc(N(C)S(C)(=O)=O)cc1,70*,-15,-5,1,21,9
COc1ccc(C2C=C(c3ccccc3)Nc3nc(CCCO)nn32)cc1 (stereo unspecified),21,-28,10,10,40*,-27
O=CN1CCN(C(=O)c2ccc(-c3nc4ccccc4s3)s2)CC1,11,nt,nt,nt,nt,nt
COc1ccccc1NC(=O)CSc1nnc2ccc(-c3cccnc3)nn12,82*,nt,nt,nt,nt,nt
CCOc1ccc(NC(=O)/C=C/c2ccc(OC)cc2)c([N+](=O)[O-])c1,61*,nt,nt,nt,nt,nt
COc1cccc(S(=O)(=O)Nc2ccc(C(=O)N3CCN(C(=O)c4ccco4)CC3)cc2)c1,97*,-8,1,8,-3,-5
COc1ccccc1N=c1oc2cc(O)ccc2cc1C(=O)NCC1CCCO1 (stereo unspecified),42,-6,11,4,32,11
COc1ccc(CCNC(=O)CSc2nc(-c3ccco3)cc(C(F)(F)F)n2)cc1OC,68*,-14,-24,-9,-2,13
Cc1cccc(N(C(=O)Nc2ccccc2)C2=NCC(C)S2)c1 (stereo unspecified),nt,67*,nt,2,7,-11
Cc1ccc2nc3sc(C(=O)NCc4ccco4)c(N)c3cc2c1,39,-8,5,3,37*,-13
CS(=O)(=O)N1CCC(C(=O)Nc2ccc(Cl)c(Cl)c2)CC1,-9,nt,nt,nt,nt,nt
O=C(NNC(=O)C1CCCN(S(=O)(=O)c2cccc(F)c2)C1)C1CC1 (stereo unspecified),-27,nt,nt,nt,nt,nt
SMILES,E-sel TNF inh,PLK1 kinase inh,F-actin modifier,FAK inh,Rev-RRE block,PLK1 PBD inh
CN(C)c1ccc(N=C/C=C2\N(C)c3ccccc3C2(C)C)cc1,14,-4,13,1,-14,-58
Cc1cc([N+](=O)[O-])nn1CCCC(=O)Nc1sc2c(c1C(N)=O)CCC(C)C2 (stereo unspecified),84*,nt,nt,nt,nt,nt
C=CCSc1nnc(-c2c[nH]c3ccccc23)n1CC,nt,61*,nt,-6,0,5
CC(C)CN(C(=O)COC(=O)CCc1c[nH]c2ccccc12)C1CCS(=O)(=O)C1 (stereo unspecified),-22,-4,39*,-1,4,-14
COc1ccc(C2C(C(C)=O)=C(C)N=c3s/c(=C\c4cc(C)n(C)c4C)c(=O)n32)c(OC)c1 (stereo unspecified),-24,-8,23,-3,128*[fluorescence artefact?],-199
COc1ccc(CN(C)CC(=O)NC2CCCc3ccccc32)cc1OC (stereo unspecified),-9,nt,nt,nt,nt,nt
CC12CCC3(CO)COC(c4ccccc4O1)C2C3 (stereo unspecified),55*,nt,nt,nt,nt,nt
S=C(NCc1cccs1)Nc1cccc(Cl)c1Cl,81*,nt,nt,nt,nt,nt
CCCC(CCC)C(=O)NNc1cc(=O)c2c(=O)n(C)c(=O)n(C)c2[nH]1,100*,-6,-14,-1,4,5
Cc1cc(C)n(C(=O)c2sc3cc(F)ccc3c2Cl)n1,16,nt,nt,nt,nt,nt
Cc1ccc2nc3cc([N+](=O)[O-])cc([N+](=O)[O-])c3cc2c1,99*,nt,nt,nt,nt,nt
O=S(=O)(NC1c2cccc3cccc(c23)C1N1CCNCC1)c1ccc(Cl)cc1 (stereo unspecified),-11,nt,nt,nt,nt,nt
CCn1c(SCC(=O)NCc2ccco2)nnc1-c1c[nH]c2ccccc12,16,-9,3,0,5,-13
NC(=O)c1ccsc1NC(=O)c1ccc2c(c1)CCCC2,-12,nt,nt,nt,nt,nt
CCn1nc(C(=O)Nc2ccc(S(=O)(=O)Nc3nccs3)cc2)c2ccccc2c1=O,61*,-8,2,5,32,-12
CC(=O)c1cccc(NS(=O)(=O)c2c(C)noc2C)c1,nt,2,60*,1,4,33
COc1ccc(CN(C)C(C)C(=O)Nc2ccc(S(=O)(=O)N3CCCC3)cc2)c(OC)c1OC (stereo unspecified),-11,nt,nt,nt,nt,nt
O=c1[nH]c2ccccc2n1Cc1ccccc1,7,-12,1,-4,5,11
O=C(Nc1cc2ccccc2oc1=O)c1ccccc1,72*,nt,nt,nt,nt,nt
Cc1nc(NC(C)C)c2cnn(CCc3ccccc3)c2n1,11,-2,3,5,1,-13
COC(=O)[C@@]1(Cc2ccc(OC)cc2)[C@H]2c3cc(C(=O)N4CCCC4)n(CCSCCO)c3C[C@H]2CN1C(=O)c1ccccc1,10,nt,nt,nt,nt,nt
Cc1ccc(C(=O)C[n+]2cccc3ccccc32)cc1,-21,-9,52,2,34,-24
Cc1cccc(NC(=O)CSc2nncn2-c2ccccn2)c1,-18,nt,nt,nt,nt,nt
CNS(=O)(=O)c1ccc2c(c1)oc(=O)c1cc(S(=O)(=O)NC)ccc12,15,nt,nt,nt,nt,nt
O=C1S/C(=C\c2ccc(N3CCOCC3)o2)C(=O)N1Cc1ccc(F)cc1,nt,-6,-2,-4,117*[fluorescence artefact?],-114
SMILES,E-sel TNF inh,PLK1 kinase inh,F-actin modifier,FAK inh,Rev-RRE block,PLK1 PBD inh
CCOC(=O)c1cnc2c(C)cccc2c1NCc1ccco1,6,0,-4,2,9,-13
Nc1c(C(=O)OCC2CCCO2)c2nc3ccccc3nc2n1C1CCCC1 (stereo unspecified),nt,-6,nt,-4,3,5
O=C1S/C(=C/c2ccc(N3CCOCC3)o2)C(=O)N1Cc1ccc(F)cc1,9,-17,2,-1,115*[fluorescence artefact?],-34
CCc1nnc(NS(=O)(=O)c2ccc(NC(=S)NC(=O)/C=C/c3ccc(C(C)C)cc3)cc2)s1,-14,-10,1,17,1,12
O=C(c1cc(Cl)c(=O)n(Cc2ccc(Cl)cc2)c1)N1CCOCC1,19,-1,7,-2,5,24
CNC(=O)C(=O)NCC1OCCN1S(=O)(=O)c1ccc2c(c1)OCCO2 (stereo unspecified),31,nt,nt,nt,nt,nt
O=C(NC1CCCCC1)N(CCN1CCOCC1)Cc1cc2cc3c(cc2[nH]c1=O)OCCO3,nt,1,33*,-4,2,0
O=C1NC(=S)N/C1=C/c1cccc([N+](=O)[O-])c1O,nt,-12,3,3,69*,-54
CS(=O)(=O)c1ccc2nc(N)sc2c1,12,-8,36,3,3,38

# Compound activity as filed in PubChem BioAssay.
